Measured values gathered from unrelated publications.
Compare with care: the assays were run in different laboratories.
JAK1 JH1: Tyrosine-protein kinase JAK1, JH1 (JAK1, Homo sapiens, UniProt P23458)
JAK1: Tyrosine-protein kinase JAK1 (JAK1, Homo sapiens, UniProt P23458)

Structure (SMILES) | target | test | conditions | quantity | value
Cc1c[nH]c2nccc(Oc3c(F)cc(Nc4cc(Cl)nc(N)n4)cc3F)c12 | JAK1 JH1 | cell-free assay, competition with immobilised ligand | 0.1 µM | remaining binding | 80%
c1nc2c(Nc3ccc4c(c3)OCCO4)nc(Nc3ccc4c(c3)OCCO4)nc2[nH]1 | JAK1 JH1 | enzyme activity, inhibitor | 10 µM | activity vs control | 52%
O=C1NC(=O)c2cc(Nc3ccc(F)cc3)c(Nc3ccc(F)cc3)cc21 | JAK1 | cell-free assay | 0.5 µM | remaining signal | 91.5%
CS(=O)(=O)N1CCCC(NC(=O)[C@H](CCC2CCCCC2)NC(=O)c2ccc(CNC(=O)c3cnc4ccccn34)cc2)C1 (stereo partly shown) | JAK1 JH1 | cell-free assay, competition with immobilised ligand | 0.1 µM | remaining binding | 64%
COc1cc2nccc(Oc3ccc(NC(=O)c4c5n(n(-c6ccc(F)cc6)c4=O)CCCC5)cc3)c2cc1OC | JAK1 | enzyme activity, inhibitor | 0.1 µM | inhibition | -5%
CC(=O)C1=C(C)N(c2cccc(C(F)(F)F)c2)C(=O)N[C@@H]1c1ccc(C#N)nc1 | JAK1 JH1 | cell-free assay, competition with immobilised ligand | 1 µM | remaining binding | 85.9%
N[C@H]1CCN(c2nccc(-c3cnn4ncccc34)n2)C1 | JAK1 JH1 | cell-free assay | 1 µM | remaining signal | 100%
COc1cc2ncnc(Nc3ccc(Oc4ccccc4)cc3C)c2cc1OC | JAK1 | enzyme activity, inhibitor | 1 µM | inhibition | -5%
Cc1cnn2ncc(-c3ccnc(N(C)C)n3)c2c1 | JAK1 | binding | 1 µM | remaining binding | 51%
CCCS(=O)(=O)Nc1ccc(F)c(C(=O)c2c[nH]c3ncc(-c4ccc(Cl)cc4)cc23)c1F | JAK1 | enzyme activity, inhibitor | 1 µM | inhibition | < 20%
CCS(=O)(=O)c1cc2cc(C[C@](O)(CC(C)(C)c3ccc(F)cc3C(N)=O)C(F)(F)F)[nH]c2cn1 | JAK1 JH1 | cell-free assay, competition with immobilised ligand | 1 µM | remaining binding | 96%
Oc1ccc(-c2nc(-c3ccncc3)c(-c3ccc(F)cc3)[nH]2)cc1 | JAK1 | cell-free assay | 0.5 µM | remaining signal | 102%
CS(=O)(=O)Nc1cccc(-c2csc(NC(=O)CSc3nc4nccnc4c(=O)n3CCc3ccccc3)n2)c1 | JAK1 | enzyme activity, inhibitor | 10 µM | inhibition | 9%
CS(=O)(=O)NCC[C@H](NC(=O)c1cncc2c1cnn2-c1ccc(F)cc1)c1ccnc(S(C)(=O)=O)c1 | Tyrosine-protein kinase JAK1, JH2 (JAK1, Homo sapiens, UniProt P23458) | cell-free assay, competition with immobilised ligand | 1 µM | remaining binding | 100%
Cc1ccc(C(=O)Nc2ccc(CN3CCN(C)CC3)c(C(F)(F)F)c2)cc1C#Cc1cnc2cccnn12 | JAK1 | enzyme activity, inhibitor | 23.5 nM | remaining activity | 86%
COc1cc(Cl)c(C(=O)N[C@@H](CN[C@H]2CC[C@@H](N)CC2)Cc2ccc(C#N)cc2)cc1-c1ccc(CN[C@H](C)c2ccc(C)cc2)o1 | JAK1 JH1 | enzyme activity, inhibitor | 1 µM | remaining activity | 101%
CN(C)C1CCN(CC#Cc2nn(C3CCCC3)c3nc(NCc4ccccc4)ncc23)C1 (stereo not shown) | JAK1 | enzyme activity, inhibitor, FRET | 0.1 µM | inhibition | 2%
CN1CCN(c2cnc3c(C4CCN(C(=O)c5ccc(OC(F)(F)F)cc5N)CC4)ncnc3c2)CC1 | JAK1 JH1 | cell-free assay, competition with immobilised ligand | 1 µM | remaining binding | 100%
CC(C)(O)[C@H]1CC[C@H](Nc2ccc3ncc(-c4cccc(C(F)(F)F)c4)n3n2)CC1 | JAK1 | enzyme activity, inhibitor | 1 µM | remaining activity | 82.4%
C[C@@H]1CCN(c2nccc(-c3cnn4ncccc34)n2)C1 | JAK1 JH1 | cell-free assay | 1 µM | remaining signal | 82%
O=C(Nc1cnn(-c2csc(C(=O)NC3COC3)c2)c1)Nc1c(F)cccc1Cl | JAK1 | enzyme activity, inhibitor | 5 µM | remaining activity | 107%
Nc1ncnc2occ(-c3ccc(NC(=O)Nc4cc(C(F)(F)F)ccc4F)cc3)c12 | JAK1 JH1 | cell-free assay, inhibitor | 20 µM | remaining signal | 0.9%
